The target of assay [1] is Cannabinoid receptor 1 (Rattus norvegicus) (UniProt P20272). Nature of the assay: Covalent binding affinity to CB1 receptor in rat brain membranes assessed as covalent labeling at 10 times Ki level incubated for 30 mins at 37 degC followed by UV irradiation by [3H]CP-55,940 radioligand binding assay. The class given is cell membranes. Particulars: Membrane. The gist of the method:
(§1)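 Membranes were incubated with azido ligand at 10× its Ki for 30 min at 37 °C with gentle agitation, then given UV at 254 nm for 1 min. They were washed twice with 1% BSA in TME and once with TME, and pelleted. A blank membrane sample was run in parallel. Bmax came from [3H]CP-55,940 saturation binding at 0.5–23.8 nM with 25 μg protein, 1 h at 30 °C. Nonspecific binding was taken with 4 μM unlabeled CP-55,940. Labeling % = (Bmax control − Bmax ligand)/Bmax control × 100.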

Assay [2] concerns the target T1, Cannabinoid receptor 2 (Homo sapiens, UniProt P34972). Nature of the assay: Covalent binding affinity to human CB2 receptor expressed in HEK293 cell membranes assessed as covalent labeling at 10 times Ki level incubated for 30 mins at 37 degC followed by UV irradiation by [3H]CP-55,940 radioligand binding assay. In a few lines: as §1
The target in assay [3] is T1, Cannabinoid receptor 2. Kind of assay: Displacement of [3H]CP-55,940 from human CB2 receptor expressed in HEK293 cell membranes. The gist of the method: (§2)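 Competition binding against [3H]CP-55,940 on rat brain membranes (CB1) or on membranes of HEK293 cells expressing mouse or human CB2. IC50 by nonlinear regression, converted to Ki. For isothiocyanates the value is an apparent Ki (Ki*), which depends on pretreatment time. Triplicate points; mean of three independent experiments.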

Assay [4] deals with T1, Cannabinoid receptor 2. Nature of the assay: Activity at human CB2 receptor expressed in HEK293 cells assessed as inhibition of forskolin-induced cAMP accumulation up to 3 uM incubated for 60 mins. Type of assay: functional, cell-based. In a few lines:
(§3)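 Forskolin-stimulated cAMP in HEK293 cells stably expressing rCB1 or hCB2, detached non-enzymatically and washed in HBSS, 1000–1500 cells/well. Compound series given in stimulation buffer with 2 μM forskolin (final), 30 min at room temperature. Eu-cAMP tracer and anti-cAMP TR-FRET detection reagents were then added for 60 min at room temperature. EC50 by nonlinear regression; two independent experiments in triplicate.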

Assay [5] deals with T2, Cannabinoid receptor 1 (Rattus norvegicus, UniProt P20272). Nature of the assay: Agonist activity at rat CB1 receptor expressed in HEK293 cells assessed as inhibition of forskolin-induced cAMP accumulation incubated for 60 mins.
T2 sequence (P20272 whole entry): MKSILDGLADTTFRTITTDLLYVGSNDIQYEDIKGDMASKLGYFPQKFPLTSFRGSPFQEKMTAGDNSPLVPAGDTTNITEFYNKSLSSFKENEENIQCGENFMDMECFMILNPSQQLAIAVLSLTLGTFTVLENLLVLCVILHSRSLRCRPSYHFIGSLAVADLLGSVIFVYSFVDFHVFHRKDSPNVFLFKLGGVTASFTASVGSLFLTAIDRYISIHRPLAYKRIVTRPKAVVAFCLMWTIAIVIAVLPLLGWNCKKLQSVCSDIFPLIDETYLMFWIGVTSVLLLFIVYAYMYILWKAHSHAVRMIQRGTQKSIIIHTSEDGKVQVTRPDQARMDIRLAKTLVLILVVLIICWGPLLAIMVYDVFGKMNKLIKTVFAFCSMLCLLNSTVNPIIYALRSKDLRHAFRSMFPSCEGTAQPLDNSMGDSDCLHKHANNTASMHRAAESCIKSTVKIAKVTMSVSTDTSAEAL
Assay [6] has as its target Cannabinoid receptor 2 (Mus musculus, UniProt P47936). Nature of the assay: Displacement of [3H]CP-55,940 from mouse CB2 receptor expressed in HEK293 cell membranes. In a few lines: as §2
In assay [7] the target is T2, Cannabinoid receptor 1. Kind of assay: Displacement of [3H]CP-55,940 from CB1 receptor in rat brain membranes. The class given is cell membranes, Membrane. In a few lines:
as §2

In assay [8] the target is Cannabinoid receptor 1 (Rattus norvegicus) (UniProt P20272). Kind of assay: Agonist activity at rat CB1 receptor expressed in HEK293 cells assessed as inhibition of forskolin-induced cAMP accumulation incubated for 60 mins relative to 500 nM CP-55,940. Type of assay: functional, cell-based.
Cannabinoid receptor 1 (Rattus norvegicus), sequence (P20272 whole entry): as above
Assay [9] concerns the target T1, Cannabinoid receptor 2. Nature of the assay: Inverse agonist activity at human CB2 receptor expressed in HEK293 cells assessed as inhibition of forskolin-induced cAMP accumulation incubated for 60 mins relative to 500 nM CP-55,940. The class given is functional, cell-based.
In assay [10] the target is T1, Cannabinoid receptor 2. Nature of the assay: Inverse agonist activity at human CB2 receptor expressed in HEK293 cells assessed as inhibition of forskolin-induced cAMP accumulation incubated for 60 mins. The class given is functional, cell-based. The gist of the method: as §3
For assay [11], the target named is T2, Cannabinoid receptor 1. Nature of the assay: Displacement of [3H]CP-55,940 from CB1 receptor in rat brain membranes incubated for 90 mins. The class given is cell membranes, Membrane. The gist of the method: (§4)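 Competition binding on rat brain membranes (CB1) against [3H]CP-55,940. Membranes were pretreated with the covalently reacting isothiocyanate ligand for the stated time (15, 30, 60 or 90 min) before the binding step. IC50 came from nonlinear regression and was converted to Ki. Values are reported as a time-dependent apparent Ki (Ki*).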

Assay [12] deals with T2, Cannabinoid receptor 1. Nature of the assay: Displacement of [3H]CP-55,940 from CB1 receptor in rat brain membranes incubated for 30 mins. The class given is cell membranes, Membrane. The gist of the method: as §4
The target of assay [13] is Cannabinoid receptor 1 (Rattus norvegicus) (UniProt P20272). Kind of assay: Irreversible binding affinity to CB1 receptor in rat brain membranes assessed as receptor occupancy at 10 times Ki level incubated for 30 mins by [3H]CP-55,940 radioligand binding assay. Type of assay: cell membranes. Particulars: Membrane. The gist of the method: (§5)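 Rat brain CB1 membranes were pretreated with isothiocyanate ligand at 10× its Ki at 37 °C for 15, 30 or 60 min. The control was 60 min without ligand. Unbound ligand was removed by BSA/TME washes and centrifugation. Bmax came from [3H]CP-55,940 saturation binding at 0.5–23.8 nM, 25 μg protein, 1 h at 30 °C, with 4 μM unlabeled CP-55,940 for nonspecific binding. Irreversible occupancy = percent Bmax reduction.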

The target is the same in assay [14]. Nature of the assay: Irreversible binding affinity to CB1 receptor in rat brain membranes assessed as receptor occupancy at 10 times Ki level incubated for 15 mins by [3H]CP-55,940 radioligand binding assay. The class given is cell membranes. The settings on record: Membrane. The gist of the method: as §5
In assay [15] the target is T2, Cannabinoid receptor 1. Kind of assay: Displacement of [3H]CP-55,940 from CB1 receptor in rat brain membranes incubated for 15 mins. The class given is cell membranes, Membrane. The gist of the method:
as §4

For assay [16], the target named is T2, Cannabinoid receptor 1. Nature of the assay: Displacement of [3H]CP-55,940 from CB1 receptor in rat brain membranes incubated for 60 mins. The class given is cell membranes, Membrane. In a few lines: as §4
Assay [17] deals with Cannabinoid receptor 1 (Rattus norvegicus) (UniProt P20272). Nature of the assay: Binding affinity to CB1 receptor in rat brain membranes assessed as receptor occupancy at 10 times Ki level incubated for 60 mins by [3H]CP-55,940 radioligand binding assay. The class given is cell membranes. Particulars: Membrane. In a few lines: as §5

Here are results for twelve compounds from ChEMBL document CHEMBL3414564, “3'-functionalized adamantyl cannabinoid receptor probes” (J Med Chem, 2015).

SMILES strings stand for the structures. Calls of active or inactive are those of the source. The rule behind the calls is not given here.

T1 sequence (P34972 whole entry): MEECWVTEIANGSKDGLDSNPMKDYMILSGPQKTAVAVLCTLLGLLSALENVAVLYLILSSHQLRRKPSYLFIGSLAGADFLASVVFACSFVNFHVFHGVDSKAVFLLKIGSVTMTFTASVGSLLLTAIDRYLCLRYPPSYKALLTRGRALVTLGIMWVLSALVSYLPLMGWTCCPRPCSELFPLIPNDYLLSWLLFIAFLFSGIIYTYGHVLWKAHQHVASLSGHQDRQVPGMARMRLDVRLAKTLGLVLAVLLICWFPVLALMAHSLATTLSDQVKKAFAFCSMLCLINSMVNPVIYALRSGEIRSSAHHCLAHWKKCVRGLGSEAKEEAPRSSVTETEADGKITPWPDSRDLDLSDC
Cannabinoid receptor 2 (Mus musculus, UniProt P47936), sequence (P47936 whole entry): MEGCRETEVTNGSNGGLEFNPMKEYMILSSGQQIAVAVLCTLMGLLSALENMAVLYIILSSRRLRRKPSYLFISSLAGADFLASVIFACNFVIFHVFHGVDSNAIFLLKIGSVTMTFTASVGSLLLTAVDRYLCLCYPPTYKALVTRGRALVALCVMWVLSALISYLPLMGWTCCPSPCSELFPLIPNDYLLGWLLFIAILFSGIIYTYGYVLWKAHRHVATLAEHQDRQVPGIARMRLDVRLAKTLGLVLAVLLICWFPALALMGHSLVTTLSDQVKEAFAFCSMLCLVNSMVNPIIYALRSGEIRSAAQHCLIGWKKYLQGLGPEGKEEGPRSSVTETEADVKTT

Regarding `CC1(C)Oc2cc([C@]34CC5CC(C[C@@](CN=[N+]=[N-])(C5)C3)C4)cc(O)c2[C@@H]2C[C@H](O)CC[C@H]21`, the results for the Activity (in [1]; at Cannabinoid receptor 2 [2]) were 67% and 60%, respectively. Also, the Ki on Cannabinoid receptor 2 [3] (read-out: Ki) came out at 9.6 nM; at Cannabinoid receptor 2 [6] (read-out: Ki), 26.4 nM; on Cannabinoid receptor 1 [7] (read-out: Ki) it was 4.4 nM. Further, the result on Cannabinoid receptor 2 [4] was inactive. Besides, the EC50 at Cannabinoid receptor 1 [5] was 2.4 nM. Moreover, the Emax in assay [8] turned out to be 45%.

As to `CC1(C)Oc2cc(C34CC5CC(CC(C5)C3)C4)cc(O)c2[C@@H]2C[C@H](O)CC[C@H]21`, at Cannabinoid receptor 2 [4], the result was inactive. The EC50 at Cannabinoid receptor 1 [5] was found to be 2.7 nM. Besides, the Emax in assay [8] was found to be 69%.

In the case of `CC1(C)Oc2cc([C@]34CC5CC(C[C@@](N)(C5)C3)C4)cc(O)c2[C@@H]2C[C@H](O)CC[C@H]21`, the Ki on Cannabinoid receptor 2 [3] (read-out: Ki), at Cannabinoid receptor 2 [6] (read-out: Ki) and at Cannabinoid receptor 1 [7] (read-out: Ki) was over 1000 nM in each case.

In the case of `COC(=O)N[C@]12CC3CC(C1)C[C@](c1cc(O)c4c(c1)OC(C)(C)[C@@H]1CC[C@@H](O)C[C@@H]41)(C3)C2`, the values for the Ki on Cannabinoid receptor 2 [3] (read-out: Ki), at Cannabinoid receptor 2 [6] (read-out: Ki) and at Cannabinoid receptor 1 [7] (read-out: Ki) were 8.4 nM, 2.1 nM and 29.1 nM, respectively. Further, the figures for the Emax (on Cannabinoid receptor 2 [9]; in assay [8]) were -74% and 71%, respectively. For the same compound, the EC50 at Cannabinoid receptor 1 [5] came out at 1.6 nM; on Cannabinoid receptor 2 [10], 15.8 nM.

As for `CC1(C)Oc2cc([C@]34CC5CC(C[C@@](C(N)=O)(C5)C3)C4)cc(O)c2[C@@H]2C[C@H](O)CC[C@H]21`, the Ki on Cannabinoid receptor 2 [3] (read-out: Ki) was determined as 337 nM; at Cannabinoid receptor 2 [6] (read-out: Ki), 947 nM; at Cannabinoid receptor 1 [7] (read-out: Ki), 297 nM.

`CC1(C)Oc2cc([C@]34CC5CC(C[C@@](C#N)(C5)C3)C4)cc(O)c2[C@@H]2C[C@H](O)CC[C@H]21`: the Ki was 4.2 nM at Cannabinoid receptor 2 [3] (read-out: Ki), 2.8 nM at Cannabinoid receptor 2 [6] (read-out: Ki) and 45.8 nM on Cannabinoid receptor 1 [7] (read-out: Ki). Moreover, the Emax at Cannabinoid receptor 2 [9] was -93%; in assay [8], 82%. Also, the EC50 on Cannabinoid receptor 1 [5] came out at 95.2 nM; at Cannabinoid receptor 2 [10], 90.7 nM.

For `CC1(C)Oc2cc([C@]34CC5CC(C[C@@](CN=C=S)(C5)C3)C4)cc(O)c2[C@@H]2C[C@H](O)CC[C@H]21`, the Activity was 63% in [1] and 74% on Cannabinoid receptor 2 [2]. Further, the Ki at Cannabinoid receptor 2 [3] (read-out: Ki(app)) amounted to 10.3 nM; on Cannabinoid receptor 2 [6] (read-out: Ki(app)), 34.6 nM; on Cannabinoid receptor 1 [7] (read-out: Ki(app)) it was 3 nM. Also, the Emax at Cannabinoid receptor 2 [9] is -91%; in assay [8], 94%. For the same compound, the EC50 at Cannabinoid receptor 1 [5] is 0.8 nM; at Cannabinoid receptor 2 [10] it was over 400 nM.

On to `CC1(C)Oc2cc([C@]34CC5CC(C[C@@](N=C=S)(C5)C3)C4)cc(O)c2[C@@H]2C[C@H](O)CC[C@H]21`, for which the Activity in [1] was found to be 54%; at Cannabinoid receptor 2 [2], 25%; in [13], 54%; in assay [14] it was 26%. Further, the Ki at Cannabinoid receptor 2 [3] (read-out: Ki(app)) was 13.1 nM; on Cannabinoid receptor 1 [11], 35.7 nM; at Cannabinoid receptor 1 [12], 58.6 nM; on Cannabinoid receptor 2 [6] (read-out: Ki(app)) it was 31.7 nM; on Cannabinoid receptor 1 [15] it was 96 nM; at Cannabinoid receptor 1 [7] (read-out: Ki(app)), 35.4 nM. The same compound gave a Ki on Cannabinoid receptor 1 [16] of 35.4 nM. Further, the result at Cannabinoid receptor 2 [4] was inactive. Moreover, the EC50 on Cannabinoid receptor 1 [5] came out at 12 nM. Further, the outcome in assay [17] was Active. Besides, in assay [8], the Emax is 68%.

On to `CC1(C)Oc2cc([C@]34CC5CC(C[C@@](N=[N+]=[N-])(C5)C3)C4)cc(O)c2[C@@H]2C[C@H](O)CC[C@H]21`, for which the Activity in assay [1] stood at 61%; at Cannabinoid receptor 2 [2], 26%. In addition, the Ki on Cannabinoid receptor 2 [3] (read-out: Ki) amounted to 24.8 nM; on Cannabinoid receptor 2 [6] (read-out: Ki), 38.4 nM; at Cannabinoid receptor 1 [7] (read-out: Ki) it was 18.6 nM. For the same compound, at Cannabinoid receptor 2 [4], the result was inactive. For the same compound, the EC50 on Cannabinoid receptor 1 [5] amounted to 4.4 nM. Besides, in [8], the Emax stood at 73%.

`CC1(C)Oc2cc([C@]34CC5CC(C[C@@](C(=O)O)(C5)C3)C4)cc(O)c2[C@@H]2C[C@H](O)CC[C@H]21`: the Ki at Cannabinoid receptor 2 [3] (read-out: Ki), on Cannabinoid receptor 2 [6] (read-out: Ki) and at Cannabinoid receptor 1 [7] (read-out: Ki) was over 1000 nM throughout.

For `CC1(C)Oc2cc([C@]34CC5CC(C[C@@](CN)(C5)C3)C4)cc(O)c2[C@@H]2C[C@H](O)CC[C@H]21`, the Ki on Cannabinoid receptor 2 [3] (read-out: Ki), on Cannabinoid receptor 2 [6] (read-out: Ki) and at Cannabinoid receptor 1 [7] (read-out: Ki) was over 1000 nM each time.

Take `CC1(C)Oc2cc([C@]34CC5CC(C[C@@](CC#N)(C5)C3)C4)cc(O)c2[C@@H]2C[C@H](O)CC[C@H]21`: the result (in assay [1]; on Cannabinoid receptor 2 [2]) was inactive. The results for the Ki on Cannabinoid receptor 2 [3] (read-out: Ki), at Cannabinoid receptor 2 [6] (read-out: Ki) and at Cannabinoid receptor 1 [7] (read-out: Ki) were 4.6 nM, 4.4 nM and 2.6 nM, respectively. For the same compound, the results for the Emax (on Cannabinoid receptor 2 [9]; in assay [8]) were -78% and 78%, respectively. Further, the EC50 came out at 5.4 nM on Cannabinoid receptor 1 [5] and 83.1 nM at Cannabinoid receptor 2 [10].
